Measurements as given in ChEMBL document CHEMBL2390832, “Synthesis and activity evaluation of tilorone analogs as potential anticancer agents” (Eur J Med Chem, 2013).
Structures can show the parent of a compound that is named as a salt. Active and inactive are the calls of the source. No cut-off for these calls is given here.

Key:
HeLa [1] = experiment: Anticancer activity against human HeLa cells after 48 hrs by MTT assay; type: functional, cell-based
Outline: (§1)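 Cells seeded at 1 × 10⁴/well in DMEM with 10% FBS and left overnight at 37 °C, 5% CO₂. Five concentrations (1 µM–100 µM) diluted in DMEM were added and incubated for 48 h. MTT (10 µl of 5 mg/ml) was then added for 4 h at 37 °C. Formazan was dissolved in DMSO and absorbance read at 490 nm. At least three parallel runs; IC50 by regression analysis.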

[2] = Anticancer activity against human Hep3B cells after 48 hrs by MTT assay; type: functional, cell-based, Hep 3B2; outline: as §1
A549 [3] = experiment: Anticancer activity against human A549 cells after 48 hrs by MTT assay; type: functional, cell-based; details: A549, 48 h; outline: as §1
Vero = experiment: Cytotoxicity against African green monkey Vero cells after 48 hrs by MTT assay; type: cell-based; details: Chlorocebus sabaeus; outline: as §1
HEK-293T = experiment: Cytotoxicity against human HEK293T cells after 48 hrs by MTT assay; type: cell-based; outline: as §1
Hep 3B2 = experiment: Anticancer activity against human Hep3B cells at =/> 100 uM after 48 hrs by MTT assay; type: functional, cell-based
A549 [4] = experiment: Anticancer activity against human A549 cells at =/> 100 uM after 48 hrs by MTT assay; type: functional, cell-based
HeLa [5] = experiment: Anticancer activity against human HeLa cells at =/> 100 uM after 48 hrs by MTT assay; type: functional, cell-based

SMILES	IC50 (HeLa [1]) [µM]	IC50 (A549 [3]) [µM]	IC50 [2] [µM]	IC50 (Vero) [µM]	IC50 (HEK-293T) [µM]	Activity (Hep 3B2)	Activity (A549 [4])	Activity (HeLa [5])
CCCCNCCOc1ccc2c(c1)C(=O)c1cc(OCCNCCCC)ccc1-2	2.21	2.65	3.34	8.89	11	–	–	–
O=c1c(-c2ccc(OCCCBr)cc2)coc2cc(OCCCBr)ccc12	–	–	–	–	–	inactive	inactive	inactive
O=C1c2cc(OCCn3ccnn3)ccc2-c2ccc(OCCn3ccnn3)cc21	> 100	> 100	> 100	–	–	–	–	–
O=C1c2cc(OCCn3cncn3)ccc2-c2ccc(OCCn3cncn3)cc21	> 100	> 100	> 100	–	–	–	–	–
CCN(CC)CC(O)COc1ccc(-c2coc3cc(OCC(O)CN(CC)CC)ccc3c2=O)cc1 (centres undefined)	27.8	25	30.4	60.1	52.9	–	–	–
CCN(CC)CCOc1ccc(-c2coc3cc(OCCN(CC)CC)ccc3c2=O)cc1	26.4	19.4	35.2	102	107	–	–	–
CCOc1ccc2c(c1)C(=O)c1cc(OCCO)ccc1-2	–	–	–	–	–	inactive	inactive	inactive
CCCN(CCC)CC(O)COc1ccc(-c2coc3cc(OCC(O)CN(CCC)CCC)ccc3c2=O)cc1 (centres undefined)	5.17	4.26	6.52	35.5	39.6	–	–	–
O=c1c(-c2ccc(OCCCl)cc2)coc2cc(OCCCl)ccc12	–	–	–	–	–	inactive	inactive	inactive
CC(C)(C)SCCOc1ccc2c(c1)C(=O)c1cc(OCCSC(C)(C)C)ccc1-2	–	–	–	–	–	inactive	inactive	inactive
CCN(CC)CCCOc1ccc(-c2coc3cc(OCCCN(CC)CC)ccc3c2=O)cc1	82.4	73.5	76.1	–	–	–	–	–
CCOc1ccc2c(c1)C(=O)c1cc(OCCCl)ccc1-2	–	–	–	–	–	inactive	inactive	inactive
CCN(CC)CCOc1ccc2c(c1)C(=O)c1cc(OCCN(CC)CC)ccc1-2 [TILORONE HYDROCHLORIDE]	40	32.6	38.8	89.5	76.4	–	–	–
CN(C)CCCOc1ccc(-c2coc3cc(OCCCN(C)C)ccc3c2=O)cc1	22.2	20.6	24.4	34.9	41.9	–	–	–
CC(C)SCCOc1ccc2c(c1)C(=O)c1cc(OCCSC(C)C)ccc1-2	–	–	–	–	–	inactive	inactive	inactive

More lines, main results first:

IC50 (HeLa [1]) [µM]	IC50 (A549 [3]) [µM]	SMILES	IC50 [2] [µM]	IC50 (Vero) [µM]	IC50 (HEK-293T) [µM]	Activity (Hep 3B2)	Activity (A549 [4])	Activity (HeLa [5])
20.2	16	CCN(CC)CC(O)COc1ccc2c(c1)C(=O)c1cc(OCC(O)CN(CC)CC)ccc1-2 (centres undefined)	21.5	48.6	56.4	–	–	–
1.82	1.4	O=C1c2cc(OCC(O)CN3CCCCC3)ccc2-c2ccc(OCC(O)CN3CCCCC3)cc21 (centres undefined)	6.76	13	17.9	–	–	–
9.17	7.86	CC(C)(C)NCCOc1ccc2c(c1)C(=O)c1cc(OCCNC(C)(C)C)ccc1-2	20.1	25.3	19.8	–	–	–
6.78	7.42	CCCN(CCC)CC(O)COc1ccc2c(c1)C(=O)c1cc(OCC(O)CN(CCC)CCC)ccc1-2 (centres undefined)	9.43	57.8	54	–	–	–
1.72	2.43	CC(C)NCCOc1ccc2c(c1)C(=O)c1cc(OCCNC(C)C)ccc1-2	8.89	14.8	13.8	–	–	–
11.7	12.6	CN(C)CC(O)COc1ccc2c(c1)C(=O)c1cc(OCC(O)CN(C)C)ccc1-2 (centres undefined)	18.3	20.9	28.3	–	–	–
2.73	2.96	CCCNCCOc1ccc2c(c1)C(=O)c1cc(OCCNCCC)ccc1-2	5.17	8.47	8.59	–	–	–
107	> 100	CCOc1ccc2c(c1)C(=O)c1cc(OCCN(CC)CC)ccc1-2	84.8	–	–	–	–	–
5.32	4.34	O=c1c(-c2ccc(OCC(O)CN3CCCCC3)cc2)coc2cc(OCC(O)CN3CCCCC3)ccc12 (centres undefined)	12	18.5	20.2	–	–	–
> 100	> 100	CCOc1ccc2c(c1)C(=O)c1cc(OCCN(C)C)ccc1-2	> 100	–	–	–	–	–
> 100	> 100	CCN(CC)CCOc1ccc2c(c1)C(=O)c1cc(OCCCl)ccc1-2	> 100	–	–	–	–	–
> 100	> 100	O=C1c2cc(OCCn3ccnc3)ccc2-c2ccc(OCCn3ccnc3)cc21	> 100	–	–	–	–	–
